# From article PMC7037572 (Journal of Advanced Research, 2020)
# Key:
# Format in all cases: cell-based
# Settings in all cases: pre-treated 1 h, MSU 500 μg/ml 12 h
# MSU-treated THP-1 cells [1] = experiment: IL-1β in culture supernatants of MSU-treated THP-1 cells
# Outline: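 PMA-differentiated THP-1 cells (ATCC) were pre-treated 1 h with the test compound or a reference P2Y14R antagonist, then stimulated with MSU (500 μg/ml) for 12 h. IL-1β in collected culture supernatants was measured by ELISA kit. n = 4 per group; mean ± SD; one-way ANOVA with Tukey test, p < 0.05.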
# NLRP3 inflammasome = experiment: Western blot of NLRP3, ASC and Caspase-1 p20 in MSU-treated THP-1 cells
# Outline: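 THP-1 cells (PMA-differentiated, pre-treated 1 h, MSU 500 μg/ml 12 h) were lysed in RIPA buffer. Lysates were resolved by 8–12% SDS-PAGE and transferred to PVDF. After blocking, membranes took primary antibodies overnight at 4 °C, three TBST washes and HRP secondary antibodies for 2 h, with ECL detection. n = 4 per group; mean ± SD; one-way ANOVA/Tukey.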
# MSU-treated THP-1 cells [2] = experiment: cAMP levels in MSU-treated THP-1 cells
smiles,measurement,setting,value
O=C(O)c1cc(-c2ccc(C3CCNCC3)cc2)c2ccc(-c3ccc(C(F)(F)F)cc3)cc2c1 [PPTN],effect on IL-1β release into the supernatant,MSU-treated THP-1 cells [1],apparently inhibited the release of IL-1β
same,"effect on MSU-increased protein expressions of NLRP3, ASC and Caspase-1 p20",NLRP3 inflammasome,reversed
same,effect on MSU-induced decrease of cAMP concentrations,MSU-treated THP-1 cells [2],reversed
